The text below walks through data of ChEMBL document CHEMBL1275303, “Synthesis and antimicrobial activity of 2-substituted [4-(1,3,4-oxadiazol-2-yl methyl)] phthalazin-1(2H)-one derivatives” (2010).

The subject of assay [1] is Salmonella typhi. Kind of assay: Antimicrobial activity against Salmonella typhi at 50 ug/mL after 24 hrs by well plate method. The conditions noted are these: Salmonella enterica, read-out: IZ. The class given is functional, Salmonella enterica subsp. enterica serovar Typhi. In a few lines:
(§1)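 Agar well diffusion in nutrient agar: about 1 cm³ of a 24 h broth culture placed in a sterile dish, molten agar at 45 °C poured over it and allowed to set. 6 mm holes cut with a sterile cork borer and filled with compound solution in DMSO. Incubated 24 h at 37 °C; inhibition zone diameter read in mm. Run in duplicate, standard deviation calculated.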

The test system of assay [2] is Chrysosporium keratinophilum. Kind of assay: Antimicrobial activity against Chrysosporium keratinophilum at 100 ug/mL after 72 hrs by well plate method. The assay is classed as functional. The conditions noted are these: read-out: IZ. The procedure, abridged: (§2)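 Antifungal well-plate assay on Sabouraud dextrose agar using a 72 h old broth culture of the fungal strain. Wells were filled with compound dissolved in DMSO (100 or 50), and the zone of inhibition around each well was measured. […] served as reference.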

In assay [3] the test system is Candida albicans. Kind of assay: Antimicrobial activity against Candida albicans at 100 ug/mL after 72 hrs by well plate method. The class given is functional. The conditions noted are these: read-out: IZ. In a few lines: as §2
Assay [4] relates to Salmonella typhi. In words: Antimicrobial activity against Salmonella typhi at 100 ug/mL after 24 hrs by well plate method. The assay is classed as functional, Salmonella enterica subsp. enterica serovar Typhi. The following applies: Salmonella enterica, read-out: IZ. In a few lines:
as §1

The subject of assay [5] is Chrysosporium keratinophilum. In words: Antimicrobial activity against Chrysosporium keratinophilum at 50 ug/mL after 72 hrs by well plate method. The class given is functional. The following applies: read-out: IZ. In a few lines:
as §2

Assay [6] deals with Aspergillus flavus. Kind of assay: Antimicrobial activity against Aspergillus flavus at 50 ug/mL after 72 hrs by well plate method. The class given is functional. The following applies: read-out: IZ.
Assay [7] deals with Escherichia coli. In words: Antimicrobial activity against Escherichia coli at 100 ug/mL after 24 hrs by well plate method. The assay is classed as functional. The conditions noted are these: read-out: IZ. In a few lines:
(§3)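 Agar well diffusion in nutrient agar. About 1 cm³ of a 24 h broth culture was placed in sterile dishes, and molten agar at 45 °C was poured over it and set. 6 mm wells were bored and filled with compound in DMSO (100 or 50). Plates were incubated 24 h at 37 °C, and the inhibition zone was read in mm. Duplicate runs, with standard deviation; amoxicillin as reference.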

Assay [8] has as its system Escherichia coli. Kind of assay: Antimicrobial activity against Escherichia coli at 50 ug/mL after 24 hrs by well plate method. The assay is classed as functional. The conditions noted are these: read-out: IZ. In a few lines: as §3
Assay [9] concerns Staphylococcus aureus. In words: Antimicrobial activity against Staphylococcus aureus at 100 ug/mL after 24 hrs by well plate method. The class given is functional. The conditions noted are these: read-out: IZ. The procedure, abridged:
as §3

Assay [10] deals with Bacillus subtilis. Kind of assay: Antimicrobial activity against Bacillus subtilis at 100 ug/mL after 24 hrs by well plate method. The following applies: read-out: IZ. The assay is classed as functional. In a few lines:
as §3

Assay [11] concerns Nannizzia gypsea. In words: Antimicrobial activity against Microsporum gypseum at 100 ug/mL after 72 hrs by well plate method. The assay is classed as functional. The following applies: read-out: IZ. The procedure, abridged:
as §2

Assay [12] relates to Bacillus subtilis. In words: Antimicrobial activity against Bacillus subtilis at 50 ug/mL after 24 hrs by well plate method. The class given is functional. The following applies: read-out: IZ. The procedure, abridged: as §3
The subject of assay [13] is Candida albicans. In words: Antimicrobial activity against Candida albicans at 50 ug/mL after 72 hrs by well plate method. The class given is functional. The conditions noted are these: read-out: IZ. In a few lines: as §2
Assay [14] relates to Nannizzia gypsea. In words: Antimicrobial activity against Microsporum gypseum at 50 ug/mL after 72 hrs by well plate method. The assay is classed as functional. The following applies: read-out: IZ. The procedure, abridged: as §2
Assay [15] has as its system Aspergillus flavus. In words: Antimicrobial activity against Aspergillus flavus at 100 ug/mL after 72 hrs by well plate method. The assay is classed as functional. The following applies: read-out: IZ.
The test system of assay [16] is Staphylococcus aureus. Kind of assay: Antimicrobial activity against Staphylococcus aureus at 50 ug/mL after 24 hrs by well plate method. The assay is classed as functional. The conditions noted are these: read-out: IZ. The procedure, abridged: as §3

For the molecule `O=c1c2ccccc2c(Cc2nnc(C(F)(F)F)o2)nn1Cc1cnc(Cl)s1`, the zone of inhibition at 50 µg/mL in the assay on Salmonella typhi [1] amounted to 3 mm; in assay [5], 2 mm; in the assay on Aspergillus flavus [6] it was 1.5 mm; in the assay on Escherichia coli [8], 3 mm; in the assay with Bacillus subtilis [12] it was 3 mm; in the assay on Candida albicans [13], 0.5 mm. In addition, the values for the zone of inhibition at 50 µg/mL with Nannizzia gypsea [14] and in the assay on Staphylococcus aureus [16] were 3 mm and 4 mm, respectively. For the same molecule, the zone of inhibition at 100 µg/mL in assay [2] worked out at 5.5 mm; in the assay on Candida albicans [3], 3.5 mm; with Salmonella typhi [4] it was 5.5 mm; in the assay with Escherichia coli [7], 6.5 mm; in the assay on Staphylococcus aureus [9] it was 7 mm; with Bacillus subtilis [10], 5 mm. For the same molecule, the results for the zone of inhibition at 100 µg/mL with Nannizzia gypsea [11] and in the assay with Aspergillus flavus [15] were 5.5 mm and 4.5 mm, respectively.
Take `O=c1c2ccccc2c(Cc2nnc(C3CC3)o2)nn1Cc1cnc(Cl)s1`: the zone of inhibition at 50 µg/mL in the assay with Salmonella typhi [1] was 4 mm; in assay [5], 0.5 mm; with Aspergillus flavus [6], 3.5 mm; with Escherichia coli [8], 9 mm; in the assay on Bacillus subtilis [12], 2 mm; in the assay on Candida albicans [13], 3.5 mm. The zone of inhibition at 50 µg/mL amounted to 4.5 mm in the assay with Nannizzia gypsea [14] and 2 mm in the assay on Staphylococcus aureus [16]. Moreover, the zone of inhibition at 100 µg/mL in assay [2] was found to be 3.5 mm; in the assay with Candida albicans [3] it was 5.5 mm; in the assay with Salmonella typhi [4], 7.5 mm; with Escherichia coli [7], 11.5 mm; with Staphylococcus aureus [9], 4.5 mm; in the assay on Bacillus subtilis [10], 5.5 mm. For the same molecule, the zone of inhibition at 100 µg/mL with Nannizzia gypsea [11] worked out at 7 mm; with Aspergillus flavus [15] it was 6 mm.
In the case of `O=c1c2ccccc2c(Cc2nnc(-c3ccc(F)cc3)o2)nn1Cc1cnc(Cl)s1`, the zone of inhibition at 50 µg/mL turned out to be 5 mm in the assay with Salmonella typhi [1]; 0 mm in assay [5]; 2 mm with Aspergillus flavus [6]; 5 mm in the assay with Escherichia coli [8]; 2 mm in the assay with Bacillus subtilis [12]; 2.5 mm in the assay on Candida albicans [13]. The zone of inhibition at 50 µg/mL amounted to 4 mm in the assay on Nannizzia gypsea [14] and 5 mm in the assay on Staphylococcus aureus [16]. In addition, the zone of inhibition at 100 µg/mL stood at 2.5 mm in assay [2]; 5.5 mm in the assay with Candida albicans [3]; 9 mm in the assay on Salmonella typhi [4]; 9 mm in the assay with Escherichia coli [7]; 9 mm with Staphylococcus aureus [9]; 4.5 mm with Bacillus subtilis [10]. The zone of inhibition at 100 µg/mL with Nannizzia gypsea [11] is 8.5 mm; in the assay on Aspergillus flavus [15], 5 mm.
Consider `O=c1c2ccccc2c(Cc2nnc(-c3ccc(Cl)cc3)o2)nn1Cc1cnc(Cl)s1`, for which the zone of inhibition at 50 µg/mL with Salmonella typhi [1] turned out to be 5 mm; in assay [5] it was 2 mm; in the assay with Aspergillus flavus [6], 2.5 mm; with Escherichia coli [8] it was 5 mm; in the assay on Bacillus subtilis [12], 3 mm; with Candida albicans [13], 3 mm. The zone of inhibition at 50 µg/mL was found to be 1 mm with Nannizzia gypsea [14] and 7 mm with Staphylococcus aureus [16]. In addition, the zone of inhibition at 100 µg/mL in assay [2] amounted to 4.5 mm; in the assay with Candida albicans [3], 6.5 mm; in the assay with Salmonella typhi [4], 9.5 mm; with Escherichia coli [7], 9 mm; in the assay with Staphylococcus aureus [9] it was 10 mm; in the assay on Bacillus subtilis [10], 5.5 mm. Moreover, the values for the zone of inhibition at 100 µg/mL in the assay with Nannizzia gypsea [11] and with Aspergillus flavus [15] were 4 mm and 5 mm, respectively.
